Series [1] relates to Vero. Nature of the series: Cytotoxicity against african green monkey Vero cells at 4.7 ug/mL. The class given is cell-based. The conditions noted are these: chlorocebus sabaeus.
The subject of series [2] is Staphylococcus aureus. Kind of series: Antimicrobial activity against Staphylococcus aureus. The class given is functional, organism-based.
Series [3] concerns Staphylococcus aureus. Nature of the series: Antibacterial activity against methicillin-resistant Staphylococcus aureus. Type of series: functional, organism-based.
In the next series the test system is Cryptococcus neoformans. Nature of the series: […] activity against Cryptococcus neoformans. The class given is functional, organism-based.
Series [4] relates to Mycobacterium intracellulare. Nature of the series: Antibacterial activity against Mycobacterium intracellular. The class given is functional, organism-based.
In series [5] the test system is Human immunodeficiency virus 1. Kind of series: Antiviral activity against HIV1 infected in human PBMCs. Type of series: functional, organism-based.
The test system of series [6] is Mycobacterium tuberculosis. Nature of the series: Antitubercular activity against Mycobacterium tuberculosis H37Rv. The class given is functional.
For series [7], the system named is Plasmodium falciparum. Nature of the series: Antimalarial activity against Plasmodium falciparum D6. Type of series: functional, organism-based.
Series [8] deals with Plasmodium falciparum. Nature of the series: Antimalarial activity against chloroquine-resistant Plasmodium falciparum W2. Type of series: functional, organism-based.
Series [9] has as its system Leishmania donovani. Nature of the series: Antileishmanial activity against Leishmania donovani. Type of series: functional, organism-based.
Series [10] concerns Vero. Nature of the series: Cytotoxicity against african green monkey Vero cells. The class given is cell-based. The note with it: chlorocebus sabaeus. Summed up: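 Vero (African green monkey kidney) cell cytotoxicity, reported in µg/mL. Compounds without cytotoxicity were scored at a tested concentration of 4.7 µg/mL.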
Series [11] deals with Plasmodium falciparum. Nature of the series: Antimalarial activity against Plasmodium falciparum D6 at 5 ug/mL. The class given is functional, organism-based.
For series [12], the system named is Plasmodium falciparum. Kind of series: Antimalarial activity against chloroquine-resistant Plasmodium falciparum W2 at 5 ug/mL. The class given is functional, organism-based.
Series [13] concerns Leishmania donovani. Kind of series: Antileishmanial activity against Leishmania donovani at 5 ug/mL. Type of series: functional, organism-based.

We go through 17 compounds from ChEMBL document CHEMBL1148197, “Three new manzamine alkaloids from a common Indonesian sponge and their activity against infectious and tropical parasitic diseases” (J Nat Prod, 2004).

Converted amounts (≈) assume the structure as drawn. The source made the active and inactive calls.

As for `[O-][N+]1=C(C2=C[C@@]3(O)CC/C=C\CCCCN4CC[C@@H]2[C@]2(CC5/C=C\CCCCN5[C@H]23)C4)c2[nH]c3ccccc3c2CC1` (stereo partly specified), the Activity result with Vero [1] was “Non-toxic”. In addition, the result (in the series on Staphylococcus aureus [2]; in the series on Staphylococcus aureus [3]; with Cryptococcus neoformans; in series [4]; in series [5]) was inactive.
One may read the MIC as the smallest concentration in the dilution series that meets the test's criterion for growth inhibition. Usually IC50 stands for the midpoint of a concentration-inhibition curve. In general, IC90 refers to the point of the concentration-response curve where the effect stands at 90%. In the case of `[O-][n+]1ccc2c([nH]c3ccccc32)c1C1=C[C@@]2(O)CC/C=C\CCCCN3CC[C@@H]1[C@]1(C[C@@H]4/C=C\CCCCN4[C@H]12)C3`, the MIC in series [6] came out at 3.9 mg/L (≈ 6.91 µM). Also, the IC50 in the series with Plasmodium falciparum [7] worked out at 0.011 mg/L (≈ 0.0195 µM); with Plasmodium falciparum [8], 0.013 mg/L (≈ 0.023 µM); in the series with Leishmania donovani [9], 1.1 mg/L (≈ 1.95 µM); in the series with Staphylococcus aureus [2] it was 0.5 mg/L (≈ 0.885 µM); with Staphylococcus aureus [3] it was 0.4 mg/L (≈ 0.708 µM); with Cryptococcus neoformans, 1 mg/L (≈ 1.77 µM). Moreover, the 50% inhibitory concentration (IC50) in [4] turned out to be 0.2 mg/L (≈ 0.354 µM). Moreover, the IC90 in the series with Leishmania donovani [9] stood at 3.8 mg/L (≈ 6.73 µM). Besides, in the series with Vero [10], the Activity was found to be 4.2 µg/mL.
Take `O=C1CCCN2[C@@H]3[C@@]45CN6CCCC/C=C\CC[C@@]3(C=C(c3nccc7c3[nH]c3ccccc37)[C@@H]4CC6)O[C@]2(CC1)C5`: the 50% inhibitory concentration (IC50) was determined as 1.6 mg/L (≈ 2.84 µM) in the series with Plasmodium falciparum [7] and 3.7 mg/L (≈ 6.57 µM) in the series on Plasmodium falciparum [8]. The outcome with Plasmodium falciparum [11], with Plasmodium falciparum [12], in the series with Leishmania donovani [13], in the series on Staphylococcus aureus [2], in the series with Staphylococcus aureus [3] and in the series on Cryptococcus neoformans was inactive. The result in series [4] was inactive. In addition, the Activity result in the series on Vero [1] is given as “Non-toxic”.
For `O=C1CCCN2[C@@H](CC1)C[C@]13CN4CCCC/C=C\CC[C@](O)(C=C(c5nccc6c5[nH]c5ccc(O)cc56)[C@@H]1CC4)[C@H]23`, the Activity with Vero [10] came out at 4.3 µg/mL.
A word on the EC50: it is the concentration giving half of the maximal effect. Compound `Oc1cccc2c1[nH]c1c(C3=C[C@@]4(O)CC/C=C\CCCCN5CC[C@@H]3[C@]3(CC6/C=C\CCCCN6[C@H]34)C5)nccc12` (stereo partly specified) displayed an IC90 with Leishmania donovani [9] of 11 mg/L (≈ 19.5 µM). The compound further returned an Activity with Vero [10] of 1.1 µg/mL. Further, the EC50 in series [5] amounted to 0.59 µM.
In turn, `O[C@]12C=C(c3nccc4c3[nH]c3ccccc34)C3CCN(CCCC/C=C\CC1)C[C@@]31C[C@]34CC[C@H](CCCN3[C@H]12)O4` (stereo partly specified) [6-Deoxymanzamine X] came in with a minimum inhibitory concentration (MIC) in [6] of 1.8 mg/L (≈ 3.19 µM). In the series with Vero [10], the Activity was determined as 4.7 µg/mL. Also, the half-inhibitory concentration (IC50) with Staphylococcus aureus [2] was 1.5 mg/L (≈ 2.66 µM); in the series on Staphylococcus aureus [3] it was 1.5 mg/L (≈ 2.66 µM); with Cryptococcus neoformans, 2 mg/L (≈ 3.54 µM); in [4], 6.25 mg/L (≈ 11.1 µM).
Consider `C[C@@H]1[C@H](O)[C@@H](C)/C=C/C=C/C=C/C=C/C=C/C=C/C=C/[C@H](O[C@@H]2O[C@H](C)[C@@H](O)[C@H](N)[C@@H]2O)C[C@@H]2O[C@](O)(C[C@@H](O)C[C@@H](O)[C@H](O)CC[C@@H](O)C[C@@H](O)CC(=O)O[C@H]1C)C[C@H](O)[C@H]2C(=O)O` [AMPHOTERICIN B], for which the 90% effect concentration (IC90) in the series with Leishmania donovani [9] was 0.15 mg/L (≈ 0.162 µM).
Regarding `O=CC1=C[C@@]2(O)CC/C=C\CCCCN3CC[C@@H]1[C@]1(C[C@@H]4/C=C\CCCCN4[C@H]12)C3` [IRCINAL], in series [6], inhibition of growth (MIC) required 30.2 mg/L (≈ 73.6 µM). The results for the concentration for half-maximal inhibition (IC50) (with Leishmania donovani [9]; in series [4]) were 4.6 mg/L (≈ 11.2 µM) and 50 mg/L (≈ 122 µM), respectively. For the same compound, the 90% effect level in the series with Leishmania donovani [9] (IC90) was put at 8.5 mg/L (≈ 20.7 µM). In addition, the outcome in the series with Plasmodium falciparum [11], with Plasmodium falciparum [12], in the series with Staphylococcus aureus [2], in the series with Staphylococcus aureus [3] and with Cryptococcus neoformans was inactive. Moreover, the Activity result in the series on Vero [1] is given as “Non-toxic”. The compound also displayed an EC50 in [5] of 6.8 µM.
`OC1=C[C@@]2(O)CC/C=C\CCCCN3CC[C@@H]1[C@]1(C[C@@H]4/C=C\CCCCN4[C@H]12)C3` [IRCINOL A]: in [6], the MIC was found to be 1.9 mg/L (≈ 4.77 µM). Further, the IC50 amounted to 2.4 mg/L (≈ 6.02 µM) in the series on Plasmodium falciparum [7], 3.1 mg/L (≈ 7.78 µM) in the series with Plasmodium falciparum [8], 30 mg/L (≈ 75.3 µM) in the series on Staphylococcus aureus [3] and 50 mg/L (≈ 125 µM) in series [4]. Also, in the series on Leishmania donovani [9], the 90% effect level (IC90) was put at 0.7 mg/L (≈ 1.76 µM). The Activity result in the series with Vero [1] was “Non-toxic”. The result in the series with Staphylococcus aureus [2] and in the series on Cryptococcus neoformans was inactive. Also, in series [5], a half-maximal response (EC50) required 4.3 µM.
For the compound `O[C@]12C=C(c3nccc4c3[nH]c3ccccc34)[C@@H]3CCN(CCCC/C=C\CC1)C[C@@]31C[C@@H]3/C=C\CCCCN3[C@H]12` [MANZAMINE A], in the series with Leishmania donovani [9], it took 1.8 mg/L (≈ 3.28 µM) to reach the 90% level (IC90). In the series with Vero [10], the Activity was found to be 1.2 µg/mL. The same compound came in with a 50% effective concentration (EC50) in series [5] of 4.2 µM.
`O=C1CCCN2[C@@H](CC1)C[C@]13CN4CCCC/C=C\CC[C@](O)(C=C(c5nccc6c5[nH]c5ccccc56)C1CC4)[C@H]23` (stereo partly specified) [MANZAMINE E] gave a 90% effect concentration (IC90) in the series with Leishmania donovani [9] of 6.8 mg/L (≈ 12 µM). In the series with Vero [1], the Activity result was “Non-toxic”. The outcome in the series on Staphylococcus aureus [2], with Staphylococcus aureus [3] and in the series on Cryptococcus neoformans was inactive. Moreover, the concentration for a half-maximal effect (EC50) in [5] was 13.1 µM.
On to `O=C1CCCN2[C@@H](CC1)C[C@]13CN4CCCC/C=C\CC[C@](O)(C=C(c5nccc6c5[nH]c5c(O)cccc56)C1CC4)[C@H]23` (stereo partly specified) [MANZAMINE F], for which, in the series with Leishmania donovani [9], the 90% effect level (IC90) was put at 7 mg/L (≈ 12.1 µM). Also, the Activity entry in the series with Vero [1] is recorded as “Non-toxic”. The result in the series on Staphylococcus aureus [2] and with Staphylococcus aureus [3] was inactive. This compound also had an EC50 in series [5] of 7.3 µM.
With `O[C@]12C=C(c3nccc4c3[nH]c3ccccc34)[C@@H]3CCN(CCCC/C=C\CC1)C[C@@]31CC/C=C\CCCCN[C@H]12` [MANZAMINE J], in [6], it took 1.7 mg/L (≈ 3.09 µM) to inhibit growth (MIC). Besides, the IC50 with Plasmodium falciparum [7] was found to be 1.3 mg/L (≈ 2.36 µM); in the series with Plasmodium falciparum [8], 0.75 mg/L (≈ 1.36 µM); in the series with Leishmania donovani [9], 25 mg/L (≈ 45.4 µM); in [4], 15 mg/L (≈ 27.2 µM). In addition, the IC90 with Leishmania donovani [9] stood at 45 mg/L (≈ 81.7 µM). Moreover, the Activity entry in the series with Vero [1] is reported as “Non-toxic”. Moreover, the outcome in the series with Staphylococcus aureus [2], with Staphylococcus aureus [3] and with Cryptococcus neoformans was inactive.
Consider `Oc1ccc2[nH]c3c(C4=C[C@@]5(O)CC/C=C\CCCCN6CC[C@@H]4[C@@]4(C6)C[C@@]67CC[C@@H](CCCN6[C@H]45)O7)nccc3c2c1` [MANZAMINE X], for which the Activity result with Vero [1] was “Non-toxic”. Moreover, the concentration for half-maximal inhibition (IC50) with Staphylococcus aureus [2] was 1 mg/L (≈ 1.72 µM); in the series with Staphylococcus aureus [3], 0.75 mg/L (≈ 1.29 µM); in the series on Cryptococcus neoformans, 3 mg/L (≈ 5.17 µM); in series [4], 1.5 mg/L (≈ 2.58 µM). In addition, the concentration giving a half-maximal response (EC50) in [5] stood at 2.3 µM.
Compound `O[C@@H]1CCCN2CC[C@@H]1O[C@@]13CC[C@@H](OC[C@]45CN6CCCC/C=C\CC[C@](O)(C=C(c7nccc8c7[nH]c7ccccc78)[C@@H]4CC6)[C@H]25)[C@@H](O)CCN1[C@@H]1[C@]2(CN4CCCC/C=C\CC[C@]1(O)C=C(c1nccc5c1[nH]c1ccccc15)[C@@H]2CC4)C3` [NEO-KAULUAMINE] displayed an MIC in series [6] of 2 mg/L (≈ 1.72 µM). Also, the IC50 in the series on Plasmodium falciparum [7] came to 1.7 mg/L (≈ 1.46 µM); in the series with Plasmodium falciparum [8] it was 2.8 mg/L (≈ 2.41 µM); in the series on Leishmania donovani [9], 4.2 mg/L (≈ 3.61 µM); with Cryptococcus neoformans it was 3 mg/L (≈ 2.58 µM); in series [4] it was 3 mg/L (≈ 2.58 µM). In the series on Leishmania donovani [9], the IC90 is 8.2 mg/L (≈ 7.05 µM). Besides, the Activity result in the series with Vero [1] is given as “Non-toxic”. Besides, the outcome in the series with Staphylococcus aureus [2] and with Staphylococcus aureus [3] was inactive. In [5], this compound had an EC50 of 2.3 µM.
In the series with Leishmania donovani [9], `N=C(N)c1ccc(OCCCCCOc2ccc(C(=N)N)cc2)cc1` [PENTAMIDINE] yielded an IC90 of 10 mg/L (≈ 29.4 µM).
Compound `CO[C@H]1/C=C/O[C@@]2(C)Oc3c(C)c(O)c4c(O)c(c(/C=N/N5CCN(C)CC5)c(O)c4c3C2=O)NC(=O)/C(C)=C\C=C\[C@H](C)[C@H](O)[C@@H](C)[C@@H](O)[C@@H](C)[C@H](OC(C)=O)[C@@H]1C` [RIFAMPIN] registered a minimal inhibitory concentration (MIC) in [6] of 0.5 mg/L (≈ 0.608 µM).
